Experimental data from different studies.
Lines come from different studies, so protocols differ.
Effect on: cell growth or viability

| Structure (SMILES) | cell line | assay | setting | measurement | result |
| --- | --- | --- | --- | --- | --- |
| CNC(=O)c1cc(Oc2ccc(NC(=O)Nc3ccc(Cl)c(C(F)(F)F)c3)cc2)ccn1 | MDA-MB-231 | MTT | 50 µM, 24 h | viability | 16.7% |
| COc1ccc2/c(=N/c3ccccc3NC(=O)[C@@H](N)C(C)(C)C)cc(-c3ccc4c(c3)OCCO4)oc2c1 | MDA-MB-231 | CCK-8 | 1 µM | inhibition | 6.88% |
| O=C(Nc1ccc(Cl)cc1)Nc1ccc(Oc2nc3ccccc3n3cnnc23)cc1 | MDA-MB-231 | MTT | 50 µM, 24 h | viability | 56.4% |
| CN(C)c1cccc(Nc2nc(-c3ccncc3)nc3c2CNCC3)c1 | A-375 | MTT | – | IC50 | 88.8 µM |
| Cc1nc(Nc2ncc(C(=O)Nc3c(C)cccc3Cl)s2)cc(N2CC[C@H](O)C2)n1 | SU-DHL-1 | ATP luminescence | 10 µM, 72 h | inhibition | 11% |
| N[C@@H](CO)C(=O)Nc1ccccc1/N=c1\cc(-c2ccc3c(c2)OCO3)oc2ccccc12 | MDA-MB-231 | CCK-8 | 1 µM | inhibition | 11.7% |
| COc1cc(C(=O)c2nc(-c3cccc4[nH]ccc34)c[nH]2)cc2c1OCO2 | A-375 | MTS | 72 h | IC50 | 0.0051 µM |
| C[C@H](N)C(=O)Nc1ccccc1/N=c1\cc(-c2ccc3c(c2)OCCO3)oc2c([N+](=O)[O-])cccc12 | MDA-MB-231 | CCK-8 | 1 µM | inhibition | -3.63% |
| O=C(Nc1ccccc1)Nc1ccc(Oc2nc3ccccc3n3cnnc23)cc1 | MDA-MB-231 | MTT | 25 µM, 24 h | viability | 70.1% |
| Nc1nc2ccc(-c3c/c(=N\c4ccccc4NC(=O)CCN4CCOCC4)c4ccccc4o3)cc2o1 | MDA-MB-231 | CCK-8 | 1 µM | inhibition | -0.02% |
| COc1cccc2c1C(=O)c1c(O)c3c(c(O)c1C2=O)C[C@@](O)(C(=O)CO)C[C@@H]3O[C@H]1C[C@H](N)[C@H](O)[C@H](C)O1 | HS27 | CCK-8 | 72 h | IC50 | 0.109 µM |
| NCC(=O)Nc1ccccc1/N=c1\cc(-c2ccc3c(c2)OCO3)oc2ccccc12 | MDA-MB-231 | CCK-8 | 1 µM | inhibition | 12.4% |
| COc1cccc(NC(=O)Nc2ccc(Oc3nc4ccccc4n4cnnc34)cc2)c1 | MDA-MB-231 | MTT | 100 µM, 24 h | viability | 24.6% |
| COc1cc(C(=O)c2nc(-c3cccc4[nH]nnc34)c[nH]2)cc(OC)c1OC | A-375 | MTS | 72 h | IC50 | 0.0632 µM |
| O=C(Nc1ccc(Oc2nc3ccccc3n3cnnc23)cc1)Nc1cccc(Cl)c1 | MDA-MB-231 | MTT | 50 µM, 24 h | viability | 41.2% |
| C[C@H]1CNCCN1c1nccc(-c2noc3c2CCC[C@@]32CCCc3sc(N)c(C#N)c32)n1 | A-375 | – | 5 days | EC50 | 5.01 µM |
| COc1cc(C(=O)c2nc(-c3cccc4[nH]ccc34)c(C)[nH]2)cc(OC)c1OC | A-375 | MTS | 72 h | IC50 | 0.0161 µM |
| C=C1C[C@@]23CC[C@H]4[C@@](C)(CCC[C@@]4(C)C(=O)O)[C@@H]2CC[C@@H]1C3 | MRC5 | MTT | 75 h | IC50 | 99.2 µM |
| COc1cc(C(=O)c2nc(-c3cccc4c3CCN4)c[nH]2)cc(OC)c1OC | A-375 | MTS | 72 h | IC50 | 0.022 µM |
| CCCCC(=O)Nc1ccc(-c2ccc3ncn(CCC)c(=O)c3c2)cn1 | MRC5 | CCK-8 | 72 h | IC50 | 0.48 µM |
| COc1cc(C(=O)c2nc(-c3ccsc3)c[nH]2)cc(OC)c1OC | A-375 | MTS | 72 h | IC50 | 0.0432 µM |
| NCCCC(=O)Nc1ccccc1/N=c1\cc(-c2ccc3c(c2)OCO3)oc2ccccc12 | MDA-MB-231 | CCK-8 | 1 µM | inhibition | 8.02% |
| COc1cc(C(=O)c2nc(-c3ccc4cc[nH]c4c3)c[nH]2)cc(OC)c1OC | A-375 | MTS | 72 h | IC50 | 0.0199 µM |
| COc1ccc2/c(=N/c3ccccc3NC(=O)CN)cc(-c3ccc4c(c3)OCCO4)oc2c1 | MDA-MB-231 | CCK-8 | 1 µM | inhibition | 12.6% |
